Compound activity: PubChem, several laboratories
Rows were chosen to be rich in hits. Some 2.3% of all compounds tested hit in one or more screens of this group.
FID counter: compounds displacing fluorescent DNA intercalator, primary screen, artefact control for HCV NS3 helicase inhibitor project, biochemical, FID fluorescence | DNA fluorescent intercalator displacement | inhibition, % at 7.9 µM | 0.17% of 290,000 active | AID 1845, 2009; in the data active = inhibition above about 37%;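 note: 0% = vehicle and 100% = reference compound; higher means more ethidium bromide displaced from hairpin DNA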
TRPC6 inhibitor: mouse TRPC6 channel inhibitors, primary screen, cell-based, HEK293, membrane potential dye | Short transient receptor potential channel 6 (Mus musculus), Q61143 | ACh-evoked depolarization; stronger effect = lower value | B-score at 10 µM | 1.1% of 310,000 active | AID 2553, 2010;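 active = B-score under library mean minus 3 SD, initial fluorescence not abnormally high, positive integrated signal ratio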;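 note: B-score derived from integrated fluorescence ratio over the kinetic read; more negative B-score means stronger inhibition of depolarization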
TRPC4 PAM: positive allosteric modulators of TRPC4, primary screen, cell-based, mouse TRPC4beta, HEK293 mu-opioid, Fluo-4 calcium | 0.42% of 310,000 active | DAMGO EC20, Fluo-4 Ca2+ flux; stronger effect = higher value | Short transient receptor potential channel 4 (Mus musculus), Q9QUQ5 | B-score at 10 µM;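 active = B-score of calcium response area above 5 SD of library B-scores, with initial fluorescence ratio within 5 SD of library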;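 note: B-score of integrated fluorescence ratio over time as area under calcium response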
TRPC6 activator: mouse TRPC6 channel activators, primary screen, cell-based, HEK293, membrane potential dye. Short transient receptor potential channel 6 (Mus musculus), Q61143. HEK293-TRPC6 membrane potential dye fluorescence; stronger effect = higher value. B-score at 10 µM. 0.13% of 310,000 active. AID 2550, 2010;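 active = B-score of the integrated fluorescence ratio above library mean plus 3 SD, and starting fluorescence ratio within library mean plus 5 SD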;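 note: higher score means more depolarization so channel activation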
TRPC4 agonist: activators of mouse TRPC4 channel, primary screen, Fluo4 calcium, HEK293 TRPC4beta/mu-opioid cells; Fluo4 calcium fluorescence; stronger effect = higher value; B-score at 10 µM; Short transient receptor potential channel 4 (Mus musculus), Q9QUQ5; 0.49% of 310,000 active;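 active = B-score above 5 SD of library B-scores, and initial fluorescence ratio not above library mean plus 5 SD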;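 note: positive B-score marks a calcium rise read as TRPC4 activation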
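System: HEK293 cells stably co-expressing mouse TRPC4beta and mu-opioid receptor; Schedule: Fluo4 dye loading 45 min at room temperature, 110 s recording; Detection: Fluo4 fluorescence, kinetic; Evaluation: B-scored integrated calcium fluorescence ratio; Controls: buffer (low) and maximal DAMGO (high).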
TRPC4 inh: inhibitors of mouse TRPC4 channel, primary screen, Fluo4 calcium, HEK293 TRPC4beta/mu-opioid cells; Short transient receptor potential channel 4 (Mus musculus), Q9QUQ5; DAMGO-evoked Fluo4 calcium flux; stronger effect = lower value; B-score at 10 µM; 0.39% of 300,000 active; AID 2247, 2010;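 active = B-score over 3 SD under the library average, no early fluorescence shift, positive overall ratio signal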
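material = TRPC4beta/mu-opioid receptor HEK293 cell line | probe or stimulus = sequential submaximal and maximal DAMGO stimulation | compound dosing = one concentration per compound | measured by = Fluo4 Ca2+ flux fluorescence | evaluation = integrated fluorescence ratio relative to baseline, converted to per-well B score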
* hit, by the source's call; i = inactive; . = not tested or not shown.

SMILES	FID counter	TRPC6 inhibitor	TRPC4 PAM	TRPC6 activator	TRPC4 agonist	TRPC4 inh
CCc1nc2nc(C)c(NS(=O)(=O)c3ccc(C)c(C)c3)c(=O)n2[nH]1	-11	i	i	i	i	i
O=[N+]([O-])c1cccc(S(=O)(=O)N2CCN(c3ccccn3)CC2)c1	-5	i	i	i	i	i
Nn1c(SCC(=O)NCCCc2ccccc2)nnc1-c1cccnc1	-3	i	i	i	i	i
CCOC(=O)N1CCN(c2nc(-c3ccc(F)cc3)cs2)CC1	-21	i	i	i	i	i
O=[N+]([O-])c1ccc(NC(=S)N2CCc3ccccc3C2)cc1	8	i	i	i	i	-6*
Cc1cccc(/C=N/NC(=O)c2cccc([N+](=O)[O-])c2)n1	-1	i	i	i	i	i
CCc1ccc(CNc2ccc3c(c2)ncn3CC)cc1	-3	-5*	i	i	i	i
CCCCNC(=O)C1CCC(CNS(=O)(=O)c2ccc(C)cc2)CC1 (configuration not stated)	-22	i	i	i	i	i
O=C(NCc1ccco1)c1ccc2nc3sc4c(c3c(=O)n2c1)CCCC4	2	i	i	i	i	-6*
COc1cccc(OC)c1OCCCCN1CCC(Cc2ccccc2)CC1	14	i	i	i	i	i
COc1cc2c(cc1OC)CN(Cc1cc(=O)n3c(-c4ccccc4)csc3n1)CC2	-4	i	i	i	122*	i
O=C(NNC(=S)NC(=O)c1sc2ccccc2c1Cl)c1ccc(Cl)cc1	-10	i	56*	i	i	i
Cc1ccc2nc(-c3ccc(O)cc3)oc2c1	-5	i	i	i	i	i
CSc1ccccc1C(=O)NCC(c1ccco1)N(C)C (configuration not stated)	-1	i	i	i	i	i
N#CCNC(=O)C1CC(=O)N(CCc2ccc(F)cc2)C1 (configuration not stated)	-2	i	i	i	i	i
CCCCn1c(N)c(N(CCOC)C(=O)c2ccc(Cl)c(S(=O)(=O)N3CCCC3)c2)c(=O)[nH]c1=O	-23	i	i	i	i	i
CN(C)CCN(C(=O)c1cccc(N2C(=O)CCC2=O)c1)c1nc2ccc(Br)cc2s1	8	i	i	i	i	i
Cc1nc(Cl)nc(N(C)c2ccccc2)c1[N+](=O)[O-]	2	i	i	i	i	-6*
CCOc1ccc(N(CC(=O)N/N=C(\C)c2cccc(NC(C)=O)c2)S(=O)(=O)c2ccccc2)cc1	-34	i	i	i	i	i
O=C(c1cccc(N2C(=O)C3C4C=CC(C4)C3C2=O)c1)N1CCN(c2ccccc2F)CC1 (configuration not stated)	-44	i	i	i	i	i
CCOC(=O)c1c(NC(=O)C2CC(Cl)=CCC2C(=O)O)sc2c1CCCCC2 (configuration not stated)	-37	i	i	i	i	-6*
C/C(CC(=O)Nc1ccc2c(c1)OCCO2)=N\NC(=O)c1ccccc1Cl	-11	i	i	i	i	i
c1ccc2c(N3CCCCC3)nc(N3CCOCC3)nc2c1	0	i	i	i	i	-9*
CSc1ccc(/C=C/C(=O)N2CCN(c3ccccn3)CC2)cc1	-41	i	i	i	i	i
CC(C)C(=O)N1CCN(c2nc(-c3ccccc3)c3c(c2C#N)CCCC3)CC1	-11	i	14*	i	i	i
SMILES	FID counter	TRPC6 inhibitor	TRPC4 PAM	TRPC6 activator	TRPC4 agonist	TRPC4 inh
O=C(c1ccc(Cl)c(Cl)c1)N(Cc1ccco1)c1ccc(O)cc1	-4	i	i	i	i	-7*
COc1ccc(C(=O)C2CCCN(C(=O)c3cccc(Cl)c3F)C2)cc1OC (configuration not stated)	-41	i	i	i	i	i
Oc1sc(C=Nc2ccc(F)cc2)c2ccccc12	0	i	i	i	i	i
CCOCCCNCc1cn(-c2ccc(F)cc2F)nc1-c1ccccc1C	23	i	i	i	77*	i
COC(=O)c1ccccc1NC(=S)NC(=O)C1CCCCC1	-17	i	16*	i	i	i
COc1cnc(-c2ccccn2)nc1Oc1ccccc1	0	i	i	i	i	i
C=CCn1c(NCc2ccc(OC)cc2O)nc2ccccc21	0	i	i	i	i	i
Cn1c(N)c(C(=O)COC(=O)CNS(=O)(=O)c2ccc(Cl)c(Cl)c2)c(=O)n(C)c1=O	-9	i	i	i	i	-6*
CCOC(=O)C1(Cc2ccccc2C)CCCN(C(=O)c2ccc(CSC)o2)C1 (configuration not stated)	-61	i	i	i	i	i
C[C@H](NC(CCc1ccccc1)C(=O)O)C(=O)N1CCC[C@H]1C(=O)O (some centres not stated)	.	i	i	i	55*	i
CCOC(=O)C1=NN(c2ccccc2C)C2=NC(C)=C(C(=O)OC)C(c3cccc(OC)c3)N12 (configuration not stated)	-20	i	i	i	i	-5*
Cn1c(-c2ccc(F)cc2)cnc1NCc1ccc(F)cc1	29	i	i	i	i	-6*
CC(C)C[C@@H](C(=O)O)N(Cc1cccc(CN([C@@H](CC(C)C)C(=O)O)S(C)(=O)=O)c1)S(C)(=O)=O	-19	i	i	i	i	.
COc1ccc(CN(CCNC(=O)CCCCC(=O)NCCN(Cc2ccc(OC)cc2)C(C)C)C(C)C)cc1	.	i	i	i	i	i
COc1ccc(C(=O)NC2CCCN(Cc3ccc(Cl)cc3)C2)c(OC)c1 (configuration not stated)	-7	i	i	i	i	i
CCN1CCCC1CNCc1ccc(Cl)cc1Cl (configuration not stated)	12	i	29*	i	i	i
O=C(CN1C(=O)C2C3CCC(C3)C2C1=O)OCC(=O)c1ccc(Br)cc1 (configuration not stated)	-36	i	i	i	i	i
